The record followed here is publication PMC10582660 (Clinical and Translational Science, 2023).

This data set has as its target T1, OATP1B3 (Homo sapiens, UniProt Q9NPD5).
T1 sequence (Q9NPD5 1-702): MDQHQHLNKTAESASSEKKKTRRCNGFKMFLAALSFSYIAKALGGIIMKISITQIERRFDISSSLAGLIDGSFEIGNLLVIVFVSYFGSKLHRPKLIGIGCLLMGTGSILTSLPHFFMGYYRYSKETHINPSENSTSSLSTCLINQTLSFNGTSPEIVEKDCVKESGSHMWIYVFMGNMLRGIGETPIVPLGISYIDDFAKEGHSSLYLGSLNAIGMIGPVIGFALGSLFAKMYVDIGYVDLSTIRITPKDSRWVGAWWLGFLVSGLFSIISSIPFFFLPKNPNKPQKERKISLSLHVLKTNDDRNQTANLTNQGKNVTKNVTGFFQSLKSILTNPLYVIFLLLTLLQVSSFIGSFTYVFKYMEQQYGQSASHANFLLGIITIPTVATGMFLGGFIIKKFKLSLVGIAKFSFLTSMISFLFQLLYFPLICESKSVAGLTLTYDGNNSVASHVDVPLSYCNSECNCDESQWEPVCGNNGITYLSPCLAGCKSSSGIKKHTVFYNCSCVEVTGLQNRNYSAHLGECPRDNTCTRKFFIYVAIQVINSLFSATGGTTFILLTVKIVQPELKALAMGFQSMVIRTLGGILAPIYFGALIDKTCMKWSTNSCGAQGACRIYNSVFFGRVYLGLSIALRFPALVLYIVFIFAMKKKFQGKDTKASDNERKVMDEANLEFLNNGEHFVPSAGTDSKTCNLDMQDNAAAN
The experiment in a line: Raloxifene as a substrate for uptake transporters. To be noted: raloxifene 1, 10 μM, 2, 20 min, two‐fold cutoff. It counts as in vitro ADME. In a few lines:
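Uptake of test compound (1 and 10 μM, 2 and 20 min) measured in transporter-expressing HEK293 or MDCKII cells or inside-out membrane vesicles. Run with positive-control probe substrates and inhibitors, plus empty-vector or untransfected control cells. Fold-accumulation relative to control cells judged against a two-fold cutoff for substrate status.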

Take `O=C(c1ccc(OCCN2CCCCC2)cc1)c1c(-c2ccc(O)cc2)sc2cc(O)ccc12` [Raloxifene, raloxifene, reference compound]: the “fold‐accumulation” value is on record as 1.56–1.70.
